Assay results from ChEMBL document CHEMBL1152819, “Evaluation of hexadecyloxypropyl-9-R-[2-(Phosphonomethoxy)propyl]- adenine, CMX157, as a potential treatment for human immunodeficiency virus type 1 and hepatitis B virus infections” (Antimicrob Agents Chemother, 2007).

Columns and labels:
[1] = tested on: Human immunodeficiency virus 1; experiment: Antiviral activity against HIV1 LAI in human MT2 cells assessed as inhibition of p24 antigen production by ELISA; type: functional, organism-based; conditions: Human immunodeficiency virus 1, LAI
Method in brief: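 MT-2 cells in RPMI 1640 with 10% FBS and 10 mM HEPES, infected with HIV-1 LAI at MOI 0.001 TCID50/cell. Incubated with threefold serial dilutions, three wells per dilution. EC50 taken as the concentration inhibiting p24 antigen production by 50%.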

[2] = tested on: Rattus norvegicus; experiment: AUC (0 to infinity) in Sprague-Dawley rat assessed as tenofovir level at 30 mg/kg, po administered daily for 7 days measured on day 7; type: ADME, organism-based, Plasma; set-up: time infinity, dose 30 mg/kg, route oral; conditions: in vivo, 168 h
Method in brief: (§1)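 Oral once daily for 7 days, vehicle or 10, 30 or 100 mg/kg/day, Sprague-Dawley rats 8-12 weeks old, not fasted. Plasma sampled 0.5, 1, 2, 4, 12, 24 h after dosing on days 1 and 7 (1 rat/sex/time point). CMX157 and tenofovir measured by HPLC-MS/MS, LOQ 1 ng/ml (values below set to zero). Noncompartmental analysis; Cmax/Tmax by direct observation, AUC by linear-log trapezoidal rule.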

[3] = Selectivity index, ratio of CC50 for human HepG2(2.2.15) cells to EC50 for HBV
[4] = tested on: Rattus norvegicus; experiment: Tmax in Sprague-Dawley rat assessed as tenofovir level at 10 mg/kg, po administered daily for 7 days measured on day 7; type: ADME, organism-based; set-up: dose 10 mg/kg, route oral; conditions: in vivo, 168 h; method in brief: as §1
[5] = Selectivity index, ratio of CC50 for human PBMC to EC50 for HIV1 clade B HT/92/599 isolate
Method in brief: (§2)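 Fresh human PBMCs, seronegative for HIV and HBV, infected with HIV-1 clade B HT/92/599. Antiviral read-out by reverse transcriptase reduction; cytotoxicity by XTT staining. EC50, CC50 and CC50/EC50 taken from data plots, given as mean ± standard deviation of triplicate determinations.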

[6] = tested on: Rattus norvegicus; experiment: Elimination half life in Sprague-Dawley rat assessed as tenofovir level at 10 mg/kg, po administered daily for 7 days measured on day 7; type: ADME, organism-based; set-up: dose 10 mg/kg, route oral; conditions: in vivo, 168 h; method in brief: as §1
[7] = Cytotoxicity against human MT2 cells; type: cell-based
Method in brief: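 MT-2 cells in RPMI 1640 with 10% FBS and 10 mM HEPES, exposed to threefold serial drug dilutions. CC50 calculated from cell counts and viability.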

[8] = tested on: Rattus norvegicus; experiment: Tmax in Sprague-Dawley rat assessed as tenofovir level at 30 mg/kg, po administered daily for 7 days measured on day 1; type: ADME, organism-based; set-up: dose 30 mg/kg, route oral; conditions: in vivo, 168 h; method in brief: as §1
[9] = tested on: Rattus norvegicus; experiment: Elimination half life in Sprague-Dawley rat assessed as tenofovir level at 100 mg/kg, po administered daily for 7 days measured on day 7; type: ADME, organism-based; set-up: dose 100 mg/kg, route oral; conditions: in vivo, 168 h; method in brief: as §1
[10] = tested on: Rattus norvegicus; experiment: AUC (0 to infinity) in Sprague-Dawley rat assessed as tenofovir level at 100 mg/kg, po administered daily for 7 days measured on day 7; type: ADME, organism-based, Plasma; set-up: time infinity, dose 100 mg/kg, route oral; conditions: in vivo, 168 h; method in brief: as §1
[11] = tested on: Rattus norvegicus; experiment: Tmax in Sprague-Dawley rat assessed as tenofovir level at 100 mg/kg, po administered daily for 7 days measured on day 1; type: ADME, organism-based; set-up: dose 100 mg/kg, route oral; conditions: in vivo, 168 h; method in brief: as §1
[12] = Selectivity index, ratio of CC50 for human HepG2 cells to EC50 for HBV
[13] = Cytotoxicity against human HepG2 cells by MTS assay; type: cell-based; conditions: human, HepG2 cells
Method in brief: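 Exponentially growing HepG2 cells (parent hepatoma line); cytostatic effect measured by MTS method.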

[14] = tested on: Rattus norvegicus; experiment: Elimination half life in Sprague-Dawley rat assessed as tenofovir level at 30 mg/kg, po administered daily for 7 days measured on day 7; type: ADME, organism-based; set-up: dose 30 mg/kg, route oral; conditions: in vivo, 168 h; method in brief: as §1
[15] = Cytotoxicity against human PBMC by XTT assay; type: cell-based; method in brief: as §2
[16] = tested on: Rattus norvegicus; experiment: Elimination half life in Sprague-Dawley rat assessed as tenofovir level at 100 mg/kg, po administered daily for 7 days measured on day 1; type: ADME, organism-based; set-up: dose 100 mg/kg, route oral; conditions: in vivo, 168 h; method in brief: as §1
[17] = Cytotoxicity against human HepG2(2.2.15) cells after 24 hrs by neutral red uptake assay; type: cell-based; conditions: human, HepG2 2.2.15 cells
Method in brief: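 Confluent 2.2.15 cells given nine daily treatments. Neutral red uptake read by absorbance of internalized dye 24 h after the last treatment, three cultures per concentration.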

[18] = tested on: Rattus norvegicus; experiment: Elimination half life in Sprague-Dawley rat assessed as tenofovir level at 30 mg/kg, po administered daily for 7 days measured on day 1; type: ADME, organism-based; set-up: dose 30 mg/kg, route oral; conditions: in vivo, 168 h; method in brief: as §1
[19] = tested on: Human immunodeficiency virus 1; experiment: Antiviral activity against HIV1 clade B HT/92/599 isolate in human PBMC assessed as reduction in reverse transcriptase; type: functional, organism-based; conditions: Human immunodeficiency virus 1, clade B; method in brief: as §2
[20] = tested on: Rattus norvegicus; experiment: AUC (0 to infinity) in Sprague-Dawley rat assessed as tenofovir level at 10 mg/kg, po administered daily for 7 days measured on day 1; type: ADME, organism-based, Plasma; set-up: time infinity, dose 10 mg/kg, route oral; conditions: in vivo, 168 h; method in brief: as §1
[21] = tested on: Rattus norvegicus; experiment: Elimination half life in Sprague-Dawley rat assessed as tenofovir level at 10 mg/kg, po administered daily for 7 days measured on day 1; type: ADME, organism-based; set-up: dose 10 mg/kg, route oral; conditions: in vivo, 168 h
Method in brief: (§3)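 Sprague-Dawley rats (3/sex/group), about 8 to 12 weeks old and not fasted, got vehicle or 10, 30 or 100 mg/kg/day orally once daily for 7 days. Blood was drawn at 0.5, 1, 2, 4, 12 and 24 h after dosing on days 1 and 7 (1 rat/sex/time point). Plasma was deproteinized, then HPLC-MS/MS (LOQ 1 ng/ml, values below set to zero). Noncompartmental analysis, AUC by linear-log trapezoidal rule.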

[22] = tested on: Rattus norvegicus; experiment: AUC (0 to infinity) in Sprague-Dawley rat assessed as tenofovir level at 30 mg/kg, po administered daily for 7 days measured on day 1; type: ADME, organism-based, Plasma; set-up: time infinity, dose 30 mg/kg, route oral; conditions: in vivo, 168 h; method in brief: as §3
[23] = tested on: Rattus norvegicus; experiment: Tmax in Sprague-Dawley rat assessed as tenofovir level at 10 mg/kg, po administered daily for 7 days measured on day 1; type: ADME, organism-based; set-up: dose 10 mg/kg, route oral; conditions: in vivo, 168 h; method in brief: as §1
[24] = tested on: Rattus norvegicus; experiment: Tmax in Sprague-Dawley rat assessed as tenofovir level at 100 mg/kg, po administered daily for 7 days measured on day 7; type: ADME, organism-based; set-up: dose 100 mg/kg, route oral; conditions: in vivo, 168 h; method in brief: as §1
[25] = tested on: Rattus norvegicus; experiment: Tmax in Sprague-Dawley rat assessed as tenofovir level at 30 mg/kg, po administered daily for 7 days measured on day 7; type: ADME, organism-based; set-up: dose 30 mg/kg, route oral; conditions: in vivo, 168 h; method in brief: as §1
[26] = tested on: Hepatitis B virus; experiment: Antiviral activity against HBV in human HepAD38 cells assessed as intracellular viral DNA levels treated for 3 days measured on day 6 […] by RT-PCR; type: functional, organism-based
Method in brief: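 HepAD38 cells seeded at 5 x 10^5/well, grown 2-3 days with 0.3 µg/ml tetracycline, then induced by PBS wash and tetracycline/G418-free medium with or without compound at 37°C, 5% CO2. Medium changed after 3 days. Intracellular HBV DNA measured on day 6 postinduction by TaqMan real-time PCR against a plasmid standard curve, given as % of mock.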

[27] = tested on: Hepatitis B virus; experiment: Antiviral activity against HBV in human HepG2(2.2.15) cells assessed as viral DNA levels treated for 9 days measured after 24 hrs; type: functional, organism-based
Method in brief: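 Confluent 2.2.15 cells in RPMI 1640 with 2% FBS, given nine consecutive daily doses with daily medium change (six cultures per concentration on two replicate plates). HBV DNA quantified by blot hybridization 24 h after the last treatment.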

[28] = tested on: Rattus norvegicus; experiment: AUC (0 to infinity) in Sprague-Dawley rat assessed as tenofovir level at 10 mg/kg, po administered daily for 7 days measured on day 7; type: ADME, organism-based, Plasma; set-up: time infinity, dose 10 mg/kg, route oral; conditions: in vivo, 168 h; method in brief: as §1
[29] = tested on: Rattus norvegicus; experiment: AUC (0 to infinity) in Sprague-Dawley rat assessed as tenofovir level at 100 mg/kg, po administered daily for 7 days measured on day 1; type: ADME, organism-based, Plasma; set-up: time infinity, dose 100 mg/kg, route oral; conditions: in vivo, 168 h; method in brief: as §1
[30] = Selectivity index, ratio of CC50 for human MT2 cells to EC50 for HIV1 LAI; type: toxicity, cell-based; conditions: read-out: Ratio CC50/EC50

`CCCCCCCCCCCCCCCCOCCCOP(=O)(O)CO[C@H](CO)Cn1cnc2c(N)ncnc21` gave an EC50 [1] of 0.007 µM.
For `C[C@H](Cn1cnc2c(N)ncnc21)OCP(=O)(O)O` [TENOFOVIR ANHYDROUS], the AUC [2] was 2790.5 ng·h/mL, the “Ratio CC50/EC50” value [3] was over 41.7 and the Tmax [4] was 2.4 h. The “Ratio CC50/EC50” value [5] was 396, the “beta t1/2” value [6] was 9.2 h and the CC50 [7] was over 100 µM. For the same compound, the Tmax [8] was 4 h, the “beta t1/2” value [9] was 9 h and the AUC [10] was 7373.4 ng·h/mL. For the same compound, the Tmax [11] was 12 h, the “Ratio CC50/EC50” value [12] was over 133 and the CC50 [13] was over 100 µM. For the same compound, the EC50 [1] was 0.65 µM, the “beta t1/2” value [14] was 7.6 h and the CC50 [15] was 1270 µM. The “beta t1/2” value [16] was 7.2 h, the CC50 at 24 h [17] was over 300 µM and the “beta t1/2” value [18] was 10.1 h. For the same compound, the EC50 [19] was 3.2 µM, the AUC [20] was 775.2 ng·h/mL and the “beta t1/2” value [21] was 10.9 h. It also gave an AUC [22] of 1808.1 ng·h/mL, a Tmax [23] of 2 h and a Tmax [24] of 12 h. It also gave a Tmax [25] of 4 h, an EC50 [26] of 2.25 µM and an EC50 [27] of 7.2 µM. The AUC [28] was 1226.9 ng·h/mL, the AUC [29] was 3639.5 ng·h/mL and the selectivity ratio [30] was over 154.
